Assay [1] deals with Leishmania amazonensis. Kind of assay: Antileishmanial activity against beta-lactamase transfected Leishmania amazonensis promastigotes infected in macrophages after 72 hrs by spectrophotometric analysis. In kind it is functional, organism-based. The essentials:
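Macrophages plated and adhered overnight; infected with β-lactamase-transfected L. amazonensis promastigotes (MOI 5:1) overnight; compounds added for 72 hours at 34 °C; nitrocefin in lysis buffer added for 3 to 5 hours further; absorbance read at 490 nm. IC50 (μM) averaged with standard errors, n ≥ 3.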

In assay [2] the test system is Leishmania donovani. The experiment in a line: Antileishmanial activity against Leishmania donovani axenic amastigotes after 3 days by tetrazolium dye based spectrophotometric analysis at pH 5.5. In kind it is functional, organism-based. As to conditions: 72 h. The essentials: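 Ld1s axenic amastigote-like L. donovani grown in potassium-based medium, pH 5.5, 37 °C; exposed to compounds for three days; tetrazolium dye added and read spectrophotometrically. IC50 (μM) averaged with standard errors, n ≥ 3.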

A value given as a limit tells only on which side of the number the result lay.

One may read the IC50 as the concentration at which inhibition is half-maximal. Higher therefore signals lower potency. Regarding `N/C(=N\c1ccc(-c2ccc(-c3ccc(/N=C(\N)c4ccccn4)cc3OC3CCNCC3)o2)c(OC2CCNCC2)c1)c1ccccn1`, the 50% inhibitory concentration (IC50) in assay [1] is more than 10 µM; in assay [2], 59 µM.
For the molecule `Cc1cccc(C(=N)Nc2ccc(-c3ccc(-c4ccc(NC(=N)c5cccc(C)n5)cc4C)o3)c(C)c2)n1`, the IC50 in assay [1] is 3.1 µM; in assay [2] it was more than 50 µM.
Taken in the same sequence, the figures for `N=C(Nc1ccc(-c2ccc(-c3ccc(NC(=N)c4ccccn4)cc3F)o2)c(F)c1)c1ccccn1` were 1.4 µM and 4.2 µM.
In the same order, the values of `CC(C)Oc1cc(NC(=N)c2ccn(C)n2)ccc1-c1ccc(-c2ccc(NC(=N)c3ccn(C)n3)cc2OC(C)C)o1` are 0.74 µM and 5.8 µM.
As to `CC(C)Oc1cc(NC(=N)c2ncc[nH]2)ccc1-c1ccc(-c2ccc(NC(=N)c3ncc[nH]3)cc2OC(C)C)o1`, the IC50 in assay [1] came out at 0.37 µM; in assay [2], 1 µM.
`CC(C)Oc1cc(NC(=N)c2ccc(Cl)cn2)ccc1-c1ccc(-c2ccc(NC(=N)c3ccc(Cl)cn3)cc2OC(C)C)o1`: the figures for the half-inhibitory concentration (IC50) in assay [1] and in assay [2] were more than 10 µM and 5.6 µM, respectively.
Taken in the same sequence, the figures for `N=C(Nc1ccc(-c2ccc(-c3ccc(NC(=N)c4c[nH]cn4)cc3OC3CCCC3)o2)c(OC2CCCC2)c1)c1c[nH]cn1` were more than 10 µM and 14 µM.
Taken in the same sequence, the figures for `COC(=O)[C@H](N)CCOc1cc(NC(=N)c2ccccn2)ccc1-c1ccc(-c2ccc(NC(=N)c3ccccn3)cc2OCC[C@H](N)C(=O)OC)s1` were 5.5 µM and more than 100 µM.
Taken in the same sequence, the figures for `N=C(Nc1ccc(-c2ccc(-c3ccc(NC(=N)c4ccccn4)cc3O)o2)c(O)c1)c1ccccn1` were 0.96 µM and 1.5 µM.
`N=C(Nc1ccc(-c2ccc(-c3ccc(NC(=N)c4ccccn4)cc3OCc3ccccc3)o2)c(OCc2ccccc2)c1)c1ccccn1`: the results for the IC50 in assay [1] and in assay [2] were 0.51 µM and 4.5 µM, respectively.
In the same order, the values of `N=C(Nc1ccc(-c2ccc(-c3ccc(NC(=N)c4ccccn4)cc3Br)o2)c(Br)c1)c1ccccn1` are 0.62 µM and 1.2 µM.
In the same order, the values of `Cc1c(-c2ccc(NC(=N)c3ccccn3)cc2)oc(-c2ccc(NC(=N)c3ccccn3)cc2)c1C` are 0.11 µM and 0.37 µM.
Take `CC(C)Oc1cc(NC(=N)c2ncccn2)ccc1-c1ccc(-c2ccc(NC(=N)c3ncccn3)cc2OC(C)C)o1`: the IC50 in assay [1] was found to be 0.7 µM; in assay [2], 0.55 µM.
Turning to `CC(C)Oc1cc(NC(=N)c2cn(C)cn2)ccc1-c1ccc(-c2ccc(NC(=N)c3cn(C)cn3)cc2OC(C)C)o1`, the 50% inhibitory concentration (IC50) in assay [1] was determined as 5 µM; in assay [2], 31 µM.
In the same order, the values of `Cc1nc(C(=N)Nc2ccc(-c3ccc(-c4ccc(NC(=N)c5csc(C)n5)cc4OC(C)C)o3)c(OC(C)C)c2)cs1` are 0.17 µM and 1.4 µM.
Take `N=C(Nc1ccc(-c2ccc(-c3ccc(NC(=N)c4ccccn4)nc3)o2)cn1)c1ccccn1`: the figures for the half-maximal inhibitory concentration (IC50) in assay [1] and in assay [2] were more than 10 µM and more than 50 µM, respectively.
In the same order, the values of `N=C(Nc1ccc(-c2ccc(-c3ccc(NC(=N)c4ccccn4)cc3OC3CCCC3)o2)c(OC2CCCC2)c1)c1ccccn1` are 0.17 µM and 1.4 µM.
In the case of `N=C(Nc1ccc(-c2ccc(-c3ccc(NC(=N)c4ncccn4)cc3OC3CCCC3)o2)c(OC2CCCC2)c1)c1ncccn1`, the results for the IC50 in assay [1] and in assay [2] were 0.21 µM and 1.5 µM, respectively.
In the same order, the values of `CC(C)Oc1cc(NC(=N)c2cnccn2)ccc1-c1ccc(-c2ccc(NC(=N)c3cnccn3)cc2OC(C)C)o1` are 3.7 µM and 20 µM.
In the case of `CC(C)Oc1cc(NC(=N)c2ccc[nH]2)ccc1-c1ccc(-c2ccc(NC(=N)c3ccc[nH]3)cc2OC(C)C)o1`, the figures for the IC50 in assay [1] and in assay [2] were 0.9 µM and 16 µM, respectively.
In the case of `N=C(Nc1cnc(-c2ccc(-c3cnc(NC(=N)c4ccccn4)cn3)o2)cn1)c1ccccn1`, the results for the IC50 in assay [1] and in assay [2] were more than 10 µM and more than 100 µM, respectively.
For the molecule `N=C(Nc1ncc(-c2ccc(-c3cnc(NC(=N)c4ccccn4)nc3)o2)cn1)c1ccccn1`, the IC50 in assay [1] is more than 10 µM; in assay [2] it was more than 100 µM.
Taken in the same sequence, the figures for `N=C(Nc1ccc(-c2ccc(-c3ccc(NC(=N)c4cnccn4)cc3)o2)cc1)c1cnccn1` were more than 10 µM and more than 100 µM.
In the same order, the values of `N=C(Nc1ccc(-c2ccc(-c3ccc(NC(=N)c4ccccn4)cc3OCC(F)(F)F)o2)c(OCC(F)(F)F)c1)c1ccccn1` are 0.25 µM and 1.1 µM.
In the same order, the values of `CC(C)Oc1cc(NC(=N)c2ccc(F)cn2)ccc1-c1ccc(-c2ccc(NC(=N)c3ccc(F)cn3)cc2OC(C)C)o1` are 0.59 µM and 2.5 µM.
Take `CC(C)Oc1cc(NC(=N)c2ccccn2)ccc1-c1ccc(-c2ccc(NC(=N)c3ccccn3)cc2OC(C)C)s1`: the IC50 in assay [1] came to 0.045 µM; in assay [2] it was 0.68 µM.
Taken in the same sequence, the figures for `COc1ccc(C(=N)Nc2ccc(-c3ccc(-c4ccc(NC(=N)c5ccc(OC)cn5)cc4OC(C)C)o3)c(OC(C)C)c2)nc1` were 0.13 µM and 1 µM.
Taken in the same sequence, the figures for `CC(C)Oc1cc(NC(=N)c2ccc(Br)cn2)ccc1-c1ccc(-c2ccc(NC(=N)c3ccc(Br)cn3)cc2OC(C)C)o1` were more than 10 µM and 28 µM.
Taken in the same sequence, the figures for `CC(C)N1CCC(Oc2cc(NC(=N)c3ccccn3)ccc2-c2ccc(-c3ccc(NC(=N)c4ccccn4)cc3OC3CCN(C(C)C)CC3)o2)CC1` were 2.1 µM and 28 µM.
With `N=C(Nc1ccc(-c2ccc(-c3ccc(NC(=N)c4ccc(Cl)cn4)cc3OC3CCCC3)o2)c(OC2CCCC2)c1)c1ccc(Cl)cn1`, the IC50 in assay [1] is more than 10 µM; in assay [2], more than 100 µM.
Take `N=C(Nc1ccc(-c2ccc(-c3ccc(NC(=N)c4ccc(Br)cn4)cc3OC3CCCC3)o2)c(OC2CCCC2)c1)c1ccc(Br)cn1`: the values for the IC50 in assay [1] and in assay [2] were more than 10 µM and more than 100 µM, respectively.
In the case of `CC(C)COc1cc(NC(=N)c2ccccn2)ccc1-c1ccc(-c2ccc(NC(=N)c3ccccn3)cc2OCC(C)C)o1`, the IC50 in assay [1] was determined as 0.095 µM; in assay [2], 1.1 µM.
With `CC(C)Oc1cc(NC(=N)c2ccc(N3CCCC3)cn2)ccc1-c1ccc(-c2ccc(NC(=N)c3ccc(N4CCCC4)cn3)cc2OC(C)C)o1`, the IC50 in assay [1] worked out at 0.27 µM; in assay [2], 1.9 µM.
In the same order, the values of `COc1cccc(C(=N)Nc2ccc(-c3ccc(-c4ccc(NC(=N)c5cccc(OC)n5)cc4OC(C)C)o3)c(OC(C)C)c2)n1` are 2.7 µM and 4.5 µM.
Turning to `CC(C)COc1cc(NC(=N)c2c[nH]cn2)ccc1-c1ccc(-c2ccc(NC(=N)c3c[nH]cn3)cc2OCC(C)C)o1`, the results for the IC50 in assay [1] and in assay [2] were more than 10 µM and 23 µM, respectively.
As to `CC(C)COc1cc(NC(=N)c2ccc(Br)cn2)ccc1-c1ccc(-c2ccc(NC(=N)c3ccc(Br)cn3)cc2OCC(C)C)o1`, the figures for the IC50 in assay [1] and in assay [2] were more than 10 µM and more than 50 µM, respectively.
In the same order, the values of `CC(C)COc1cc(NC(=N)c2ncccn2)ccc1-c1ccc(-c2ccc(NC(=N)c3ncccn3)cc2OCC(C)C)o1` are 0.49 µM and 2.4 µM.
`CC(=N)Nc1ccc(-c2ccc(-c3ccc(NC(C)=N)cc3OC3CCCC3)o2)c(OC2CCCC2)c1`: the values for the IC50 in assay [1] and in assay [2] were 4.7 µM and 41 µM, respectively.
`CC(C)Oc1cc(NC(=N)c2cccnn2)ccc1-c1ccc(-c2ccc(NC(=N)c3cccnn3)cc2OC(C)C)o1`: the IC50 in assay [1] and in assay [2] was 1.1 µM each time.
As for `CC(C)Oc1cc(NC(=N)c2csc(N)n2)ccc1-c1ccc(-c2ccc(NC(=N)c3csc(N)n3)cc2OC(C)C)o1`, the IC50 in assay [1] came to 1.7 µM; in assay [2] it was 21 µM.
With `CC(=O)Nc1nc(C(=N)Nc2ccc(-c3ccc(-c4ccc(NC(=N)c5csc(NC(C)=O)n5)cc4OC(C)C)o3)c(OC(C)C)c2)cs1`, the values for the IC50 in assay [1] and in assay [2] were 0.22 µM and more than 100 µM, respectively.
In the same order, the values of `CC(C)Oc1cc(NC(=N)c2ccc(N)cn2)ccc1-c1ccc(-c2ccc(NC(=N)c3ccc(N)cn3)cc2OC(C)C)o1` are 0.64 µM and 0.82 µM.
In the same order, the values of `CC(=O)N(C)c1nc(C(=N)Nc2ccc(-c3ccc(-c4ccc(NC(=N)c5csc(N(C)C(C)=O)n5)cc4OC(C)C)o3)c(OC(C)C)c2)cs1` are 0.81 µM and 3.6 µM.
In the same order, the values of `CNc1nc(C(=N)Nc2ccc(-c3ccc(-c4ccc(NC(=N)c5csc(NC)n5)cc4OC(C)C)o3)c(OC(C)C)c2)cs1` are 0.3 µM and 1.3 µM.
In the case of `CC(C)CCOc1cc(NC(=N)c2ccccn2)ccc1-c1ccc(-c2ccc(NC(=N)c3ccccn3)cc2OCCC(C)C)o1`, the IC50 was more than 10 µM in assay [1] and 5.1 µM in assay [2].
For `CC(C)(C)CCOc1cc(NC(=N)c2ccccn2)ccc1-c1ccc(-c2ccc(NC(=N)c3ccccn3)cc2OCCC(C)(C)C)o1`, the IC50 in assay [1] is more than 10 µM; in assay [2], 28 µM.
In the same order, the values of `Cc1cc(NC(=N)c2ccccn2)ccc1-c1ccc(-c2ccc(NC(=N)c3ccccn3)cc2C)o1` are 0.29 µM and 0.67 µM.
In the same order, the values of `N=C(Nc1ccc(-c2cc(-c3ccccc3)c(-c3ccc(NC(=N)c4ccccn4)cc3)o2)cc1)c1ccccn1` are 0.11 µM and 1.7 µM.
Taken in the same sequence, the figures for `N=C(Nc1ccc(-c2ccc(-c3ccc(NC(=N)c4ccccn4)cc3Cl)o2)c(Cl)c1)c1ccccn1` were 0.56 µM and 2 µM.
Regarding `COc1cc(NC(=N)c2ccccn2)ccc1-c1ccc(-c2ccc(NC(=N)c3ccccn3)cc2OC)o1`, the IC50 is 0.37 µM in assay [1] and 0.53 µM in assay [2].
In the case of `Cc1ccc(C(=N)Nc2ccc(-c3ccc(-c4ccc(NC(=N)c5ccc(C)cn5)cc4C)o3)c(C)c2)nc1`, the IC50 in assay [1] is 0.16 µM; in assay [2], 0.84 µM.
Consider `N=C(Nc1ccc(-c2ccc(-c3ccc(NC(=N)c4ccccn4)cc3)o2)cc1)c1ccccn1`, for which the values for the IC50 in assay [1] and in assay [2] were 0.53 µM and 1.6 µM, respectively.

Values taken from ChEMBL document CHEMBL1811805, “Molecular factors governing inhibition of arylimidamides against Leishmania: conservative computational modeling to improve chemotherapies” (Bioorg Med Chem, 2011).
